From ChEMBL document CHEMBL2046296, “Synthesis and antidepressant activity of arylalkanol-piperidine derivatives as triple reuptake inhibitors” (Eur J Med Chem, 2012)

Tests used:
[1] = target: T1, Sodium-dependent serotonin transporter (Homo sapiens, UniProt P31645); experiment: Inhibition of [3H]serotonin uptake at human SERT expressed in HEK293 cells after 10 min by scintillation counting
Target sequence in this assay (P31645 whole entry): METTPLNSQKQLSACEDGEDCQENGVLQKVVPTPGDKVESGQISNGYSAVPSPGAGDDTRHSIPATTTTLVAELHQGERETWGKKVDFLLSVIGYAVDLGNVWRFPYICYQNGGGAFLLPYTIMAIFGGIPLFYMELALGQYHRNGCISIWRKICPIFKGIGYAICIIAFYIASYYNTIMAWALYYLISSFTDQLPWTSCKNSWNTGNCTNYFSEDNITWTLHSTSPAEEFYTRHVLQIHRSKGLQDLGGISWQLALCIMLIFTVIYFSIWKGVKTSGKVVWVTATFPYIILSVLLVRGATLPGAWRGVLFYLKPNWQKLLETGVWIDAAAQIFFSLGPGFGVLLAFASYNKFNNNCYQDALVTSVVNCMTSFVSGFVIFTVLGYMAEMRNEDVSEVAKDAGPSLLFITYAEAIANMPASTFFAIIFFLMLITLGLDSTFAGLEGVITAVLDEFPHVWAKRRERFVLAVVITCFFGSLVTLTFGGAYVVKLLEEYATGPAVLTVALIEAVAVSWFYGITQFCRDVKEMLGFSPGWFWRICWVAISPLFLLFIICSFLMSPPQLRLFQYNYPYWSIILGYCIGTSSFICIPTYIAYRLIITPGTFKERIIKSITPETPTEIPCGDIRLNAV

[2] = target: Sodium-dependent dopamine transporter (Homo sapiens, UniProt Q01959); experiment: Inhibition of [3H]dopamine uptake at human DAT expressed in HEK293 cells at 10 uM after 10 mins by scintillation counting
[3] = target: T2, Sodium-dependent noradrenaline transporter (Homo sapiens, UniProt P23975); experiment: Inhibition of [3H]noradrenaline uptake at human NET expressed in HEK293 cells at 10 uM after 10 mins by scintillation counting
[4] = target: T2, Sodium-dependent noradrenaline transporter; experiment: Inhibition of [3H]noradrenaline uptake at human NET expressed in HEK293 cells after 10 mins by scintillation counting
[5] = target: T1, Sodium-dependent serotonin transporter; experiment: Inhibition of [3H]serotonin uptake at human SERT expressed in HEK293 cells at 10 uM after 10 min by scintillation counting
Target sequence in this assay (P31645 whole entry, looked up): as the sequence (P31645 whole entry) above

Mus musculus [6] = experiment: Antidepressant activity in mouse assessed as decrease in immobility at 50 mg/kg, po administered 30 mins prior to testing by tail suspension test relative to vehicle control; type: functional; parameters: scale not given: the % may be the effect or the level left
Outline: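 Oral doses of 10–50 mg/kg (three doses) were given once, 30 min before testing. Mice were hung by adhesive tape 1 cm from the tail tip, 75 cm above the tabletop. Immobility was recorded for 5 min, scored blind, 10–12 mice per group, against vehicle controls. One-way ANOVA with Scheffe post hoc test; p<0.05 significant.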

Mus musculus [7] = experiment: Toxicity in mouse assessed as increase in locomotor activity at 50 mg/kg, po up to 5 mins relative to vehicle treated control; type: organism-based; parameters: dose 50 mg/kg, route oral; conditions: in vivo
Outline: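 Mice were dosed orally at 50 mg/kg and 30 min later placed singly in new 35×35×35 cm plastic cages under dim light with sound attenuation. Activity was logged by a monitoring apparatus at intervals up to 30 min, and the 5 min point was analysed. Mean ± SEM; one-way ANOVA, Scheffe post hoc, versus control.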

T2 sequence (P23975 whole entry): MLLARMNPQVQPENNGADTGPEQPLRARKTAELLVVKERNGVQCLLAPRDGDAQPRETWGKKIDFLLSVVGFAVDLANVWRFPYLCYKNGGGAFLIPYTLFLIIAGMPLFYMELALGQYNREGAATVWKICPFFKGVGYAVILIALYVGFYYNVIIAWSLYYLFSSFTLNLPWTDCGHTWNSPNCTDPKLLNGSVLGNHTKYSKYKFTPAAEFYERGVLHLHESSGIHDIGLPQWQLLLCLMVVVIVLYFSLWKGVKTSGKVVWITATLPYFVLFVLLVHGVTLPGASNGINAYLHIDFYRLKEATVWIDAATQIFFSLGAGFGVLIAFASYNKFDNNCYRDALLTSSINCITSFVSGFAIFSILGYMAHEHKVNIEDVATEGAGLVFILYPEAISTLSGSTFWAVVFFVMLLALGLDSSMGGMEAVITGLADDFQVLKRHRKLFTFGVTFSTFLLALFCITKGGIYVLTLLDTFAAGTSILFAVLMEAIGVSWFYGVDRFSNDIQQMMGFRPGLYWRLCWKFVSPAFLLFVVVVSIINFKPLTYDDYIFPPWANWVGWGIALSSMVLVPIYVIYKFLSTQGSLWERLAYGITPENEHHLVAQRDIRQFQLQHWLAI
Chain of Sodium-dependent dopamine transporter (Q01959 whole entry): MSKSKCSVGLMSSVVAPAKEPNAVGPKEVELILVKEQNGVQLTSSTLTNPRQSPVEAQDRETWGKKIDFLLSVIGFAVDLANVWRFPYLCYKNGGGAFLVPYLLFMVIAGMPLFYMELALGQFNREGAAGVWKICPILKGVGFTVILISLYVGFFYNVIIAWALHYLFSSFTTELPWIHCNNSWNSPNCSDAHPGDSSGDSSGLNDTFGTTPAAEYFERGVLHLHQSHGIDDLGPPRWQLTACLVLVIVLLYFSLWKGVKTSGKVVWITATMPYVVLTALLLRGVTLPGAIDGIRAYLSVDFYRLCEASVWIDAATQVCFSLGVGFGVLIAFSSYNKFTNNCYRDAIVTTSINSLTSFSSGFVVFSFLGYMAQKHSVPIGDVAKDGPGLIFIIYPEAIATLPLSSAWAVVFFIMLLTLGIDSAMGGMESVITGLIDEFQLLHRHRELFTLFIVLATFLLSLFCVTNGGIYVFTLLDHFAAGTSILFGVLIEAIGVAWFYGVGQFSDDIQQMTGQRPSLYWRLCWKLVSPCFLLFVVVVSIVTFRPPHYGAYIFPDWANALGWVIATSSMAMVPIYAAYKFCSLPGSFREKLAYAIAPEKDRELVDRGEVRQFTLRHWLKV

IC50 [1]	inhibition [2]	inhibition [3]	IC50 [4]	inhibition [5]	SMILES	Activity (Mus musculus [6])	Activity (Mus musculus [7])
427 nM	73%	–	800 nM	–	COc1ccc2cc(C(O)CCN3CCC(O)(Cc4ccccc4)CC3)ccc2c1Cl (racemic)	–	–
357 nM	22%	55%	–	–	COc1ccc2cc([C@H](O)[C@H](C)N3CCC(O)(Cc4ccccc4)CC3)ccc2c1Cl (racemic)	–	–
367 nM	64%	–	531 nM	–	C[C@@H]([C@@H](O)c1ccc(Cl)c(Cl)c1)N1CC=C(Cc2ccccc2)CC1 (racemic)	–	–
–	70%	62%	–	59%	COc1ccc([C@H](O)[C@@H](C)N2CC=C(Cc3ccccc3)CC2)cc1 (racemic)	–	–
–	68%	55%	–	80%	COc1ccc([C@H](O)[C@H](C)N2CC=C(Cc3ccccc3)CC2)cc1 (racemic)	–	–
–	51%	63%	–	80%	COc1ccc2cc([C@H](O)[C@@H](C)N3CCC(O)(Cc4ccccc4)CC3)ccc2c1Cl (racemic)	–	–
–	70%	57%	–	63%	C[C@@H]([C@@H](O)c1cccc(F)c1)N1CC=C(Cc2ccccc2)CC1 (racemic)	–	–
–	56%	36%	–	38%	C[C@H]([C@@H](O)c1ccc(Cl)c(Cl)c1)N1CC=C(Cc2ccccc2)CC1 (racemic)	–	–
–	35%	83%	–	61%	C[C@H]([C@@H](O)c1cccc(F)c1)N1CC=C(Cc2ccccc2)CC1 (racemic)	–	–

The next lines start with the compound.

SMILES	IC50 [1]	inhibition [2]	inhibition [3]	IC50 [4]	inhibition [5]	Activity (Mus musculus [6])	Activity (Mus musculus [7])
COc1ccc(C(O)CCN2CC=C(Cc3ccccc3)CC2)cc1 (racemic)	768 nM	57%	62%	–	–	–	–
COc1ccc(C(O)CCN2CC=C(Cc3ccccc3)CC2)cc1OC (racemic)	–	61%	63%	–	74%	–	–
C[C@@H]([C@@H](O)c1csc2ccccc12)N1CC=C(Cc2ccccc2)CC1 (racemic)	–	77%	34%	–	33%	–	–
C[C@H]([C@@H](O)c1csc2ccccc12)N1CC=C(Cc2ccccc2)CC1 (racemic)	–	75%	78%	–	55%	–	–
Cc1ccc(C(O)CCN2CC=C(Cc3ccccc3)CC2)cc1 (racemic)	–	30%	83%	–	62%	–	–
O=[N+]([O-])c1ccc(C(O)CCN2CC=C(Cc3ccccc3)CC2)cc1 (racemic)	–	55%	74%	–	65%	–	–
OC(CCN1CC=C(Cc2ccccc2)CC1)c1ccc(Cl)cc1 (racemic)	–	61%	50%	–	56%	–	–
OC(CCN1CC=C(Cc2ccccc2)CC1)c1ccc(F)cc1F (racemic)	–	66%	78%	–	66%	–	–
OC(CCN1CC=C(Cc2ccccc2)CC1)c1ccc2c(c1)CCO2 (racemic)	–	49%	88%	–	74%	–	–
OC(CCN1CC=C(Cc2ccccc2)CC1)c1cccs1 (racemic)	–	52%	82%	–	78%	–	–
OC(CCN1CCC(O)(Cc2ccccc2)CC1)c1csc2ccccc12 (racemic)	–	64%	61%	–	27%	–	–
COc1ccc(C(CN(C)C)C2(O)CCCCC2)cc1 (configuration not stated) [VENLAFAXINE]	–	–	–	–	–	63%	Non-toxic
